Data on four compounds can be found in ChEMBL document CHEMBL2346554, “Extreme multidrug resistant HIV-1 protease with 20 mutations is resistant to novel protease inhibitors with P1'-pyrrolidinone or P2-tris-tetrahydrofuran” (J Med Chem, 2013).

The source made the active and inactive calls. The calls are words filed in the database; no cut-off is given here.

For experiment [1], the system named is Human immunodeficiency virus type 1 protease (Human immunodeficiency virus 1), Q72874 [Q7K,L10F,I13V,I15V,D30V,V32I,L33F,E35D,M36I,S37N,I47V,I54L,Q58E,I62V,L63P,A71V,I84V,N88D,L89T,L90M]. Kind of experiment: Inhibition of transferrin receptor-fused HIV1 protease Q7K, L10F, I13V, I15V, D30V, V32I, L33F, E35D, M36I, S37N, I47V, I54L, Q58E, I62V, L63P, A71V, I84V, N88D, L89T, L90M mutant autoprocessing expressed in Escherichia coli up to 100 uM by SDS-PAGE analysis. In short, it runs like this: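 TFR-fused PR20 precursor was expressed in E. coli cultures grown with increasing inhibitor in the medium, up to 100 μM. The protein was partially purified, and autoprocessing was assessed by SDS-PAGE against wild-type TFR-PR with inhibitor.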

The test system is the same in experiment [2]. Kind of experiment: Binding affinity to HIV1 protease Q7K, L10F, I13V, I15V, D30V, V32I, L33F, E35D, M36I, S37N, I47V, I54L, Q58E, I62V, L63P, A71V, I84V, N88D, L89T, L90M mutant expressed in Escherichia coli BL21 (DE3) assessed as dissociation constant by isothermal titration calorimetric analysis. In short, it runs like this: (§1)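 PR20 (1.8−2.15 mg/mL in 12 mM HCl) was folded by adding 5 mM sodium acetate pH 6, then 100 mM sodium acetate pH 5, and centrifuged. It was titrated in the ITC cell with inhibitor at ~10-fold the PR20 concentration, in matching buffer. Inhibitor concentration was estimated from the fitted N at known PR20, assuming 1:1 binding. KL = 1/KA.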
(In ITC the heat of successive injections is recorded.)

For experiment [3] the test system is unchanged. Put plainly: Binding affinity to HIV1 protease Q7K, L10F, I13V, I15V, D30V, V32I, L33F, E35D, M36I, S37N, I47V, I54L, Q58E, I62V, L63P, A71V, I84V, N88D, L89T, L90M mutant expressed in Escherichia coli BL21 (DE3) assessed as association constant by isothermal titration calorimetric analysis. In short, it runs like this:
as §1

Experiment [4] shares this test system. Put plainly: Inhibition of transferrin receptor-fused HIV1 protease Q7K, L10F, I13V, I15V, D30V, V32I, L33F, E35D, M36I, S37N, I47V, I54L, Q58E, I62V, L63P, A71V, I84V, N88D, L89T, L90M mutant autoprocessing expressed in Escherichia coli at 100 to 150 uM by SDS-PAGE analysis.
For experiment [5], the target named is Protease (Human immunodeficiency virus 1) (UniProt Q9YQ12). To be noted: 0.5 to 8 uM.
Experiment [6] shares this target. Kind of experiment: Inhibition of HIV1 protease dimerization transfected in COS7 cells relative to darunavir. The class given is cell-based. To be noted: COS-7.
In experiment [7] the test system is Human immunodeficiency virus type 1 protease (Human immunodeficiency virus 1), Q72874 [Q7K,L10F,I13V,I15V,D30V,V32I,L33F,E35D,M36I,S37N,I47V,I54L,Q58E,I62V,L63P,A71V,I84V,N88D,L89T,L90M]. Put plainly: Ratio of amprenavir dissociation constant K to compound dissociation constant K for HIV1 protease Q7K, L10F, I13V, I15V, D30V, V32I, L33F, E35D, M36I, S37N, I47V, I54L, Q58E, I62V, L63P, A71V, I84V, N88D, L89T, L90M mutant.

As for `COc1ccc(S(=O)(=O)N(C[C@H]2CCC(=O)N2)C[C@@H](O)[C@H](Cc2ccccc2)NC(=O)O[C@@H]2C[C@@H]3CCO[C@@H]3C2)cc1`, the inhibition entry in experiment [1] is “inactive”. In addition, the K in experiment [2] stood at 960 nM; in experiment [3], 1.04 ×10⁶ /M.
`CC(C)CN(C[C@@H](O)[C@H](Cc1ccccc1)NC(=O)O[C@H]1CO[C@H]2OCC[C@H]21)S(=O)(=O)c1ccc(N)cc1`: the inhibition result in experiment [4] was “inactive”. Moreover, the K in experiment [2] amounted to 41 nM; in experiment [3] it was 24.5 ×10⁶ /M. For the same compound, in experiment [5], the inhibition entry was “Active”.
Take `COc1ccc(S(=O)(=O)N(CC(C)C)C[C@@H](O)[C@H](Cc2ccccc2)NC(=O)O[C@H]2CO[C@H]3O[C@@H]4OCC[C@@H]4[C@H]32)cc1`: in experiment [6], the fold change (FC) was 10. Further, the Ratio in experiment [7] was found to be 4.5. Further, the inhibition result in experiment [1] is “inactive”. In addition, the K in experiment [2] worked out at 39.5 nM; in experiment [3], 25.3 ×10⁶ /M.
In the case of `CC(C)CN(C[C@@H](O)[C@H](Cc1ccccc1)NC(=O)O[C@H]1CCOC1)S(=O)(=O)c1ccc(N)cc1`, the inhibition result in experiment [4] was “inactive”. Further, the K was 178 nM in experiment [2] and 5.61 ×10⁶ /M in experiment [3].
